18 molecules from ChEMBL document CHEMBL1154729, “Discovery of novel antitubercular 2,10-dihydro-4aH-chromeno[3,2-c]pyridin-3-yl derivatives” (Eur J Med Chem, 2010) can be followed below.

Converted amounts (≈) assume the structure as drawn.

Tested on in one experiment: not listed separately
The experiment can be described thus: Selectivity index, ratio of IC50 for african green monkey Vero cells to MIC for multidrug-resistant Mycobacterium tuberculosis. The format is functional.
In the case of `CCc1ccc(C(=O)NCC2=C[C@@H]3Oc4ccccc4C(=O)C3=CN2c2ncccc2C)cc1`, the “Selectivity Index” value was 1977.

Another experiment relates to Mycobacterium tuberculosis. The experiment can be described thus: Antimycobacterial activity against multidrug-resistant Mycobacterium tuberculosis by agar dilution method. The format is functional. The essentials: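 Agar dilution MIC on Middlebrook 7H11 agar supplemented with OADC, following NCCLS-like procedure; determined in duplicate.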
(In general: Agar dilution tests growth on a series of plates holding different concentrations.)
Broadly, the MIC is the least concentration at which growth counts as inhibited. Regarding `Cc1cccnc1N1C=C2C(=O)c3ccccc3O[C@H]2C=C1CNC(=O)c1ccccc1`, the lowest concentration to inhibit growth (MIC) was 3.68 µM (≈ 1.56 µg/mL).
`COc1ccc(C(=O)NCC2=C[C@@H]3Oc4ccccc4C(=O)C3=CN2c2ncccc2C)cc1` gave an MIC of 3.44 µM (≈ 1.56 µg/mL).
Molecule `Cc1cccnc1N1C=C2C(=O)c3ccccc3O[C@H]2C=C1CNC(=O)c1ccc(F)cc1` came in with a minimum inhibitory concentration (MIC) of 7.09 µM (≈ 3.13 µg/mL).
Consider `O=C(NCC1=C[C@@H]2Oc3ccccc3C(=O)C2=CN1c1ncc(Br)cc1Br)c1ccc(Cl)c(Cl)c1`, for which the lowest concentration to inhibit growth (MIC) was 4.91 µM (≈ 3.12 µg/mL).
Molecule `CCc1ccc(C(=O)NCC2=C[C@@H]3Oc4ccccc4C(=O)C3=CN2c2ncccc2C)cc1` had an MIC of 0.07 µM (≈ 0.0316 µg/mL).
Turning to `O=C(NCC1=C[C@@H]2Oc3ccccc3C(=O)C2=CN1c1ncc(Br)cc1Br)c1ccc(Cl)cc1`, 2.95 µM (≈ 1.77 µg/mL) was the least that counted as inhibitory (MIC).
In turn, `Cc1cccnc1N1C=C2C(=O)c3ccccc3O[C@H]2C=C1CNC(=O)c1cccc(Cl)c1` showed an MIC of 1.7 µM (≈ 0.778 µg/mL).
In turn, `Cc1cccnc1N1C=C2C(=O)c3ccccc3O[C@H]2C=C1CNC(=O)c1ccc2ccccc2c1` had an MIC of 0.42 µM (≈ 0.199 µg/mL).
As for `CC[C@@H](CO)NCCN[C@@H](CC)CO` [ETHAMBUTOL], 122 µM (≈ 25 µg/mL) was the least that counted as inhibitory (MIC).
Turning to `NNC(=O)c1ccncc1` [ISONIAZID], the lowest concentration to inhibit growth (MIC) was 45.6 µM (≈ 6.25 µg/mL).
`Cc1ccc(C(=O)NCC2=C[C@@H]3Oc4ccccc4C(=O)C3=CN2c2ncccc2C)cc1` showed an MIC of 1.78 µM (≈ 0.779 µg/mL).
The molecule `CO[C@H]1/C=C/O[C@@]2(C)Oc3c(C)c(O)c4c(O)c(c(/C=N/N5CCN(C)CC5)c(O)c4c3C2=O)NC(=O)/C(C)=C\C=C\[C@H](C)[C@H](O)[C@@H](C)[C@@H](O)[C@@H](C)[C@H](OC(C)=O)[C@@H]1C` [RIFAMPIN] gave an MIC of 3.79 µM (≈ 3.12 µg/mL).
As to `Cc1ccc2ccc(C(=O)NCC3=C[C@@H]4Oc5ccccc5C(=O)C4=CN3c3ncccc3C)cc2c1`, 0.13 µM (≈ 0.0634 µg/mL) was the least that counted as inhibitory (MIC).
Molecule `O=C(NCC1=C[C@@H]2Oc3ccccc3C(=O)C2=CN1c1ncc(Br)cc1Br)c1ccc2ccccc2c1` returned an MIC of 5.04 µM (≈ 3.11 µg/mL).
Consider `CCc1ccc(C(=O)NCC2=C[C@@H]3Oc4ccccc4C(=O)C3=CN2c2ncc(Br)cc2Br)cc1`, for which it took 1.3 µM (≈ 0.774 µg/mL) to inhibit growth (MIC).
For the molecule `O=C(NCC1=C[C@@H]2Oc3ccccc3C(=O)C2=CN1c1ncc(Br)cc1Br)c1cccc(Cl)c1`, the MIC turned out to be 2.6 µM (≈ 1.56 µg/mL).
For `Cc1cccnc1N1C=C2C(=O)c3ccccc3O[C@H]2C=C1CNC(=O)c1ccc(Cl)cc1`, 3.4 µM (≈ 1.56 µg/mL) was the least that counted as inhibitory (MIC).
Regarding `Cc1ccc2ccc(C(=O)NCC3=C[C@@H]4Oc5ccccc5C(=O)C4=CN3c3ncc(Br)cc3Br)cc2c1`, it took 0.61 µM (≈ 0.385 µg/mL) to inhibit growth (MIC).
